In ChEMBL document CHEMBL5303300, “EUbOPEN Chemogenomics Library - Multiplex” (2023):
Several values for one entry are separate records, joined by “and”; a condition that tells them apart may be missing. Equal entries are not always repeated.

Tested on: Fibroblast
Assay: Multiplex assay against human fibroblast
Assay type: toxicity, cell-based
Settings: number of replicates 2
How it was run: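 Cells were classed with CellPathfinder machine-learning gating, first as Hoechst high-intensity objects or normal cells, then (normal cells) as healthy, pyknosed or fragmented nuclei, and finally (pyknosed cells) as mitotic or apoptotic. Staining of live cells at seeding used Hoechst33342, BioTracker Green Microtubule Cytoskeleton Dye, MitoTracker Red and Annexin V Alexa Fluor 680, with imaging on a CQ1 microscope at 37°C and 5% CO2 after compound addition. Tubulin, mitochondrial-mass and membrane-permeability phenotypes are per cents of healthy-nucleus cells.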

[1] = 12 h, 1 µM, compound concentration 1 uM
[2] = 12 h, 10 µM, compound concentration 10 uM
[3] = 24 h, 1 µM, compound concentration 1 uM
[4] = 24 h, 10 µM, compound concentration 10 uM
[5] = 48 h, 1 µM, compound concentration 1 uM
[6] = 48 h, 10 µM, compound concentration 10 uM

C[C@@H](Oc1cc(-n2cnc3ccc(OC4CCN(C)CC4)cc32)sc1C(N)=O)c1ccccc1Cl [GSK-579289A]
Population Apoptotic (%) [1]: 45% and 36%
Population Fragmented Nuclei (%) [1]: 21% and 15%
Population Healthy Nuclei (%) [1]: 62% and 60%
Population Hoechst High Intensity Objects (%) [1]: 0%
Population Membrane Permeable-Phenotype (%) [1]: 7% and 10%
Population Mitochondria Different-Phenotype (%) [1]: 1% and 3%
Population Mitotic Cells (%) [1]: 54% and 63%
Population Normal (%) [1]: 99% and 100%
Population Pyknosed Nuclei (%) [1]: 15% and 24%
Population Tubulin-Different-Phenotype (%) [1]: 40% and 48%
Total Cell Count [1]: 296 and 182
Population Apoptotic (%) [2]: 40% and 46%
Population Fragmented Nuclei (%) [2]: 13% and 23%
Population Healthy Nuclei (%) [2]: 60% and 59%
Population Hoechst High Intensity Objects (%) [2]: 0%
Population Membrane Permeable-Phenotype (%) [2]: 5% and 13%
Population Mitochondria Different-Phenotype (%) [2]: 12% and 13%
Population Mitotic Cells (%) [2]: 59% and 53%
Population Normal (%) [2]: 100%
Population Pyknosed Nuclei (%) [2]: 26% and 17%
Population Tubulin-Different-Phenotype (%) [2]: 84% and 85%
Total Cell Count [2]: 323 and 282
Population Apoptotic (%) [3]: 54% and 58%
Population Fragmented Nuclei (%) [3]: 18% and 23%
Population Healthy Nuclei (%) [3]: 63% and 57%
Population Hoechst High Intensity Objects (%) [3]: 1% and 0%
Population Membrane Permeable-Phenotype (%) [3]: 3% and 2%
Population Mitochondria Different-Phenotype (%) [3]: 3% and 5%
Population Mitotic Cells (%) [3]: 45% and 41%
Population Normal (%) [3]: 98% and 99%
Population Pyknosed Nuclei (%) [3]: 18% and 19%
Population Tubulin-Different-Phenotype (%) [3]: 43% and 40%
Total Cell Count [3]: 282 and 205
Population Apoptotic (%) [4]: 79% and 73%
Population Fragmented Nuclei (%) [4]: 16% and 25%
Population Healthy Nuclei (%) [4]: 46% and 50%
Population Hoechst High Intensity Objects (%) [4]: 0%
Population Membrane Permeable-Phenotype (%) [4]: 2% and 6%
Population Mitochondria Different-Phenotype (%) [4]: 38% and 39%
Population Mitotic Cells (%) [4]: 20% and 26%
Population Normal (%) [4]: 100% and 99%
Population Pyknosed Nuclei (%) [4]: 37% and 23%
Population Tubulin-Different-Phenotype (%) [4]: 88% and 92%
Total Cell Count [4]: 281 and 274
Population Apoptotic (%) [5]: 65% and 85%
Population Fragmented Nuclei (%) [5]: 21% and 25%
Population Healthy Nuclei (%) [5]: 64% and 61%
Population Hoechst High Intensity Objects (%) [5]: 1% and 0%
Population Membrane Permeable-Phenotype (%) [5]: 4%
Population Mitochondria Different-Phenotype (%) [5]: 2% and 5%
Population Mitotic Cells (%) [5]: 34% and 14%
Population Normal (%) [5]: 98% and 99%
Population Pyknosed Nuclei (%) [5]: 14% and 12%
Population Tubulin-Different-Phenotype (%) [5]: 44% and 38%
Total Cell Count [5]: 307 and 222
Population Apoptotic (%) [6]: 97% and 94%
Population Fragmented Nuclei (%) [6]: 18% and 24%
Population Healthy Nuclei (%) [6]: 22% and 18%
Population Hoechst High Intensity Objects (%) [6]: 1% and 0%
Population Mitochondria Different-Phenotype (%) [6]: 46% and 48%
Population Mitotic Cells (%) [6]: 2% and 5%
Population Normal (%) [6]: 98% and 99%
Population Pyknosed Nuclei (%) [6]: 58% and 57%
Population Tubulin-Different-Phenotype (%) [6]: 77% and 93%
Total Cell Count [6]: 199 and 171

CN1CCN(c2ccc(-n3cc(-c4ccncc4OCC4CCNCC4)cn3)cc2)CC1
Population Apoptotic (%) [1]: 44%
Population Fragmented Nuclei (%) [1]: 13% and 12%
Population Healthy Nuclei (%) [1]: 58% and 71%
Population Hoechst High Intensity Objects (%) [1]: 0%
Population Membrane Permeable-Phenotype (%) [1]: 3% and 8%
Population Mitochondria Different-Phenotype (%) [1]: 2% and 0%
Population Mitotic Cells (%) [1]: 55%
Population Normal (%) [1]: 100%
Population Pyknosed Nuclei (%) [1]: 27% and 16%
Population Tubulin-Different-Phenotype (%) [1]: 15% and 14%
Total Cell Count [1]: 131 and 173
Population Apoptotic (%) [2]: 38% and 75%
Population Fragmented Nuclei (%) [2]: 13% and 25%
Population Healthy Nuclei (%) [2]: 72% and 63%
Population Hoechst High Intensity Objects (%) [2]: 0%
Population Membrane Permeable-Phenotype (%) [2]: 2% and 4%
Population Mitochondria Different-Phenotype (%) [2]: 1% and 3%
Population Mitotic Cells (%) [2]: 61% and 25%
Population Normal (%) [2]: 100%
Population Pyknosed Nuclei (%) [2]: 14% and 10%
Population Tubulin-Different-Phenotype (%) [2]: 34% and 31%
Total Cell Count [2]: 179 and 182
Population Apoptotic (%) [3]: 56% and 48%
Population Fragmented Nuclei (%) [3]: 13% and 14%
Population Healthy Nuclei (%) [3]: 58% and 68%
Population Hoechst High Intensity Objects (%) [3]: 0%
Population Membrane Permeable-Phenotype (%) [3]: 7% and 9%
Population Mitochondria Different-Phenotype (%) [3]: 2% and 1%
Population Mitotic Cells (%) [3]: 43% and 51%
Population Normal (%) [3]: 100%
Population Pyknosed Nuclei (%) [3]: 28% and 17%
Population Tubulin-Different-Phenotype (%) [3]: 17% and 13%
Total Cell Count [3]: 131 and 178
Population Apoptotic (%) [4]: 39% and 47%
Population Fragmented Nuclei (%) [4]: 20% and 26%
Population Healthy Nuclei (%) [4]: 65% and 61%
Population Hoechst High Intensity Objects (%) [4]: 0%
Population Membrane Permeable-Phenotype (%) [4]: 8% and 5%
Population Mitochondria Different-Phenotype (%) [4]: 7% and 13%
Population Mitotic Cells (%) [4]: 60% and 52%
Population Normal (%) [4]: 100%
Population Pyknosed Nuclei (%) [4]: 14% and 11%
Population Tubulin-Different-Phenotype (%) [4]: 52% and 44%
Total Cell Count [4]: 189 and 192
Population Apoptotic (%) [5]: 75% and 66%
Population Fragmented Nuclei (%) [5]: 21% and 16%
Population Healthy Nuclei (%) [5]: 61% and 72%
Population Hoechst High Intensity Objects (%) [5]: 0%
Population Membrane Permeable-Phenotype (%) [5]: 10% and 4%
Population Mitochondria Different-Phenotype (%) [5]: 1% and 0%
Population Mitotic Cells (%) [5]: 25% and 33%
Population Normal (%) [5]: 100%
Population Pyknosed Nuclei (%) [5]: 16% and 10%
Population Tubulin-Different-Phenotype (%) [5]: 17% and 10%
Total Cell Count [5]: 142 and 191
Population Apoptotic (%) [6]: 76% and 73%
Population Fragmented Nuclei (%) [6]: 31% and 30%
Population Healthy Nuclei (%) [6]: 54% and 61%
Population Hoechst High Intensity Objects (%) [6]: 0%
Population Membrane Permeable-Phenotype (%) [6]: 2% and 4%
Population Mitochondria Different-Phenotype (%) [6]: 11% and 13%
Population Mitotic Cells (%) [6]: 23% and 26%
Population Normal (%) [6]: 99% and 100%
Population Pyknosed Nuclei (%) [6]: 14% and 7%
Population Tubulin-Different-Phenotype (%) [6]: 59% and 48%
Total Cell Count [6]: 212 and 189
